Experimental data: ChEMBL document CHEMBL1128642, “Discovery of an orally bioavailable NK1 receptor antagonist, (2S,3S)-(2-methoxy-5-tetrazol-1-ylbenzyl)(2-phenylpiperidin-3-yl)amine (GR203040), with potent antiemetic activity” (J Med Chem, 1995)

Tests used:
Canis familiaris = organism: Canis familiaris; experiment: In vitro metabolic turnover (% parent lost) after exposure to dog hepatic microsomes (hepatic first pass metabolism); format: functional; details: Canis lupus familiaris, Liver
In short: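 Dog liver microsomes with an NADPH-regenerating system, shaken at 37 °C. Centrifuged, then parent compound quantified by reverse-phase HPLC with UV detection at 215 nm. Turnover (% parent lost) taken from the peak-area difference versus a control incubation lacking NADPH regeneration.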

[1] = Lipophilicity; format: physicochemical; details: octanol/water
Mustela putorius furo [2] = experiment: Compound was evaluated in vivo for its antiemetic activity in ferret, which was administered subcutaneously 90 minutes before (90 ptt) induction of emesis; format: functional
In short: (§1)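 Adult male ferrets (1.0–1.7 kg), whole-body X-irradiation at 2 Gy over about 5 min. Antagonist given sc 90 min before irradiation or immediately after it. Retches and vomits counted. ID90 is the lowest dose giving ≥90% inhibition of emesis versus untreated irradiated controls; n per group reported.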

Substance-P receptor = Substance-P receptor (Homo sapiens, UniProt P25103); experiment: Binding affinity to Tachykinin receptor 1 stably expressed in chinese hamster ovary (CHO) cells; format: cell-based
In short: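 Membranes from CHO cells stably expressing human NK1 receptor, grown in DMEM/F12 with 10% FCS and 4 mM glutamine. Incubated 40 min at 22 °C with 0.7–1.0 nM [3H]substance P (final) in HEPES 50 mM/3 mM MnCl2, pH 7.4, 3 µg protein.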

[3] = Oral bioavailability in dog; format: ADME, organism-based, Canis lupus familiaris; details: in vivo
In short: (§2)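 Beagle dogs, iv then oral crossover at 2 mg/kg with wash-out between doses. Blood drawn predose and at 0.08–8 h; plasma prepared at about 5 °C. Parent compound measured by solid-phase extraction and reversed-phase HPLC-UV. Plasma clearance taken from iv dosing; oral bioavailability F calculated from both routes.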

Mustela putorius furo [4] = experiment: Compound was evaluated in vivo for its antiemetic activity in ferret, which was administered subcutaneously immediately after (0 ptt) induction of emesis; format: functional; in short: as §1
[5] = system: Substance-P receptor (Meriones unguiculatus); experiment: Compound was evaluated for its ex vivo binding affinity towards substance P receptor measured 15 minutes post administration to gerbil; details: Gerbillinae
[6] = Compound was evaluated in vivo for plasma clearance in dog after intravenous dose at 2 mg/Kg; format: ADME, organism-based, Canis lupus familiaris; details: read-out: Clp; in short: as §2
[7] = Partition coefficient (logD); format: physicochemical; details: octanol/water
Mustela putorius furo [8] = experiment: Compound was evaluated in vivo for its antiemetic activity in ferret, which was administered subcutaneously 90 minutes before (90 ptt) induction of emesis;>80% inhibition observed; format: functional

Sequence of Substance-P receptor (P25103 whole entry): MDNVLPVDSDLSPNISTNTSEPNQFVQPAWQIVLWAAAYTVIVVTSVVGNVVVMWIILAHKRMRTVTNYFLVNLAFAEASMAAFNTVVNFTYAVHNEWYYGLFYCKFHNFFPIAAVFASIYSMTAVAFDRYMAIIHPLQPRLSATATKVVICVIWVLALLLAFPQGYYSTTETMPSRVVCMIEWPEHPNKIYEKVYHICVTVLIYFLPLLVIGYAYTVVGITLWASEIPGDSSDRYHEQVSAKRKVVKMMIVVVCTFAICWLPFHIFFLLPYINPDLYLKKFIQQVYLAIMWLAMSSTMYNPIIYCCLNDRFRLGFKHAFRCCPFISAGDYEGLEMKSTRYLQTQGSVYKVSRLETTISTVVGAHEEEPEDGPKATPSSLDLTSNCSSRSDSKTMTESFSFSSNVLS

Row | logD [1] | Ki (Substance-P receptor) [nM] | bioavailability [3] [%] | ED50 [5] [mg/kg] | clearance [6] [mL/min/kg] | logD [7] | Compound | Metabolic turnover (Canis familiaris) [%] | ID90 (Mustela putorius furo [2]) [mg/kg] | ID90 (Mustela putorius furo [4]) [mg/kg] | ID90 (Mustela putorius furo [8]) [mg/kg]
1 | 2.3 | 0.0501 | – | – | – | – | COc1ccc(-c2c(C)noc2C)cc1CN[C@H]1CCCN[C@H]1c1ccccc1 | 92 | 1 | – | –
2 | 0.2 | 0.501 | 42 | > 0.3 | 23 | – | COc1ccc(S(C)(=O)=O)cc1CN[C@H]1CCCN[C@H]1c1ccccc1 | 25 | >10 | >10 | –
3 | – | 0.126 | – | – | – | 0.8 | COc1ccc(-n2ncnn2)cc1CN[C@H]1CCCN[C@H]1c1ccccc1 | 65 | >1 | – | –
4 | 1.4 | 0.158 | – | – | – | – | COc1ccc(-c2cncnc2)cc1CN[C@H]1CCCN[C@H]1c1ccccc1 | 36 | >3 | 3 | –
5 | 2.3 | 0.794 | – | – | – | – | COc1ccc(-c2c(C)nn(C)c2C)cc1CN[C@H]1CCCN[C@H]1c1ccccc1 | 82 | – | – | –
6 | 2.2 | 0.0631 | – | – | – | – | COc1ccc(-c2ccncc2)cc1CN[C@H]1CCCN[C@H]1c1ccccc1 | 98 | – | 0.3 | –
7 | 1.2 | 0.158 | – | – | – | – | COc1ccc(-n2cncn2)cc1CN[C@H]1CCCN[C@H]1c1ccccc1 | 55 | >3 | 3 | –
8 | 3.1 | 0.0316 | – | – | – | – | COc1ccc(-c2ccsc2)cc1CN[C@H]1CCCN[C@H]1c1ccccc1 | 92 | – | >3 | –
9 | 1.4 | – | < 10 | – | 94 | – | COc1ccccc1CN[C@H]1CCCN[C@H]1c1ccccc1 [CP-99994] | 100 | – | 1 | 1
10 | – | 0.0501 | 76 | – | 24 | 0.8 | COc1ccc(-n2cnnn2)cc1CN[C@H]1CCCN[C@H]1c1ccccc1 | 51 | 0.1 | 0.1 | –
11 | 1.4 | 2.51 | – | – | – | – | COc1ccc(-c2nnn(C)n2)cc1CN[C@H]1CCCN[C@H]1c1ccccc1 | 63 | >3 | – | –
12 | 1.2 | 2 | – | – | – | – | COc1ccc(-c2nccn2C)cc1CN[C@H]1CCCN[C@H]1c1ccccc1 | 90 | >3 | – | –
13 | 2.5 | 0.0631 | < 10 | – | 45 | – | COc1ccc(-c2ccoc2)cc1CN[C@H]1CCCN[C@H]1c1ccccc1 | 85 | 0.3 | 0.3 | –
14 | 2 | 0.0794 | – | – | – | – | COc1ccc(SC)cc1CN[C@H]1CCCN[C@H]1c1ccccc1 | 94 | – | 1 | –
15 | 2.3 | 0.794 | – | – | – | – | COc1ccc(-c2nccs2)cc1CN[C@H]1CCCN[C@H]1c1ccccc1 | 61 | – | >3 | –
16 | 3 | 0.501 | – | – | – | – | COc1ccc(-c2ccco2)cc1CN[C@H]1CCCN[C@H]1c1ccccc1 | 100 | >3 | – | –
17 | 2.5 | 0.0501 | – | – | – | – | COc1ccc(Br)cc1CN[C@H]1CCCN[C@H]1c1ccccc1 | 60 | – | – | –
18 | 0.5 | 0.2 | – | – | – | – | COc1ccc(-c2nnnn2C)cc1CN[C@H]1CCCN[C@H]1c1ccccc1 | 27 | >3 | – | –
19 | 1.8 | 0.158 | – | – | – | – | COc1ccc(F)cc1CN[C@H]1CCCN[C@H]1c1ccccc1 | – | – | 3 | –
